In ChEMBL document CHEMBL1138921, “Discovery of 3,5-bis(trifluoromethyl)benzyl L-arylglycinamide based potent CCR2 antagonists” (Bioorg Med Chem Lett, 2006):
Values belong to the molecule of their own block, whether it stands above or below them.

Columns and labels:
[1] = test system: Monocyte; assay: Inhibition of MCP1-induced chemotaxis of human monocytes at 10 uM; assay type: functional
How it was run: (§1)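 Human monocytes loaded with Calcein-AM in Hanks' buffer with 0.01% BSA, 37 °C, 30 min, then washed and resuspended in phenol red-free RPMI 1640 with 0.01% BSA. Migration toward MCP-1 measured in disposable 96-well chemotaxis plates (5.7 mm diameter wells), 1.5 × 10⁵ cells/well.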

[2] = biological target: T1, C-C chemokine receptor type 2 (Homo sapiens, UniProt P41597); assay: Displacement of [125I]MCP1 from human CCR2 expressed in CHO cells; assay type: cell-based
How it was run: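 Competition binding: CHO cells stably expressing human CCR2b (5 × 10⁴) incubated with ¹²⁵I-hMCP-1 (20–50 pM) plus varied unlabeled competitor, 60 min, room temperature, in 50 mM HEPES, 5 mM MgCl₂, 1 mM CaCl₂, pH 7.4. Ended by filtration through polyethyleneimine-soaked GF/B filters, washed with 25 mM HEPES pH 7.5/500 mM NaCl. Values given as IC₅₀ or % inhibition at 1 µM.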

[3] = biological target: Substance-P receptor (Homo sapiens, UniProt P25103); assay: Binding affinity to human NK1 receptor
[4] = test system: Monocyte; assay: Inhibition of MCP1-induced chemotaxis of human monocytes; assay type: functional, cell-based; how it was run: as §1
[5] = biological target: T2, Neuromedin-K receptor (Homo sapiens, UniProt P29371); assay: (§2) Binding affinity to human NK3 receptor
T2 sequence (P29371 whole entry): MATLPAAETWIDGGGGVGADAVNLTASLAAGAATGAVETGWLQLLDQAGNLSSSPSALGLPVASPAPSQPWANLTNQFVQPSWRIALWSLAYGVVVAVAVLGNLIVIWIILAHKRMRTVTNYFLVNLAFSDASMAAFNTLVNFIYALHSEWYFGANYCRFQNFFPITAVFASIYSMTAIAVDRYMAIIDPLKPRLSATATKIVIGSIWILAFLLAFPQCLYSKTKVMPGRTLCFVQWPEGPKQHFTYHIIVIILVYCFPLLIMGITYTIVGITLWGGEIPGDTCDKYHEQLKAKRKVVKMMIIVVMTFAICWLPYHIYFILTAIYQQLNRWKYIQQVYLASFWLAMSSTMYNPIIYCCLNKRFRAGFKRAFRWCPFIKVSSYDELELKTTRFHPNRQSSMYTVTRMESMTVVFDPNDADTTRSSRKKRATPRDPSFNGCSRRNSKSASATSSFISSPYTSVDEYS

[6] = biological target: T3, Neuromedin-K receptor (Homo sapiens) (UniProt P29371); assay: as §2
T3 sequence (whole entry): T2 sequence (P29371 whole entry)

[7] = biological target: C-C chemokine receptor type 8 (Homo sapiens, UniProt P51685); assay: Binding affinity to CCR8
[8] = test system: Rattus norvegicus; assay: Systemic level in rat at 3 mg/kg, po; assay type: ADME, organism-based; set-up: dose 3 mg/kg, route oral; details: in vivo
How it was run: (§3)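 Rats dosed orally at 3 mg/kg; drug levels in portal and systemic blood sampled at several time points to assess first-pass metabolism.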

[9] = Half life in rat; assay type: ADME, organism-based; details: in vivo
[10] = biological target: T4, Substance-K receptor (Homo sapiens) (UniProt P21452); assay: (§4) Binding affinity to human NK2 receptor
T4 sequence (whole entry): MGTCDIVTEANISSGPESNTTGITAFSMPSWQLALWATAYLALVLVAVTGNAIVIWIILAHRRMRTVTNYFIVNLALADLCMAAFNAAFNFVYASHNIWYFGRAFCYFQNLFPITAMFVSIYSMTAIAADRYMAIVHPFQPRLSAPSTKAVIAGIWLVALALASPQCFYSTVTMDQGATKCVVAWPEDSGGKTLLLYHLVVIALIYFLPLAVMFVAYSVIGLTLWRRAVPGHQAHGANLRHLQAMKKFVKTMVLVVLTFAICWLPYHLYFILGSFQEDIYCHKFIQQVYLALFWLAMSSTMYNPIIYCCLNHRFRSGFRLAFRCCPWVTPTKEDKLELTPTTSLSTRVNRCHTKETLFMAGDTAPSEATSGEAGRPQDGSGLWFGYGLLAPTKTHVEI

[11] = biological target: T5, Substance-K receptor (Homo sapiens, UniProt P21452); assay: as §4
T5 sequence (P21452 whole entry): T4 sequence (whole entry)

[12] = Oral bioavailability in rat; assay type: ADME, organism-based; details: in vivo
[13] = Clearance in rat; assay type: ADME, organism-based; details: in vivo
[14] = biological target: T6, C-C chemokine receptor type 3 (Homo sapiens) (UniProt P51677); assay: (§5) Binding affinity to CCR3
T6 sequence (whole entry): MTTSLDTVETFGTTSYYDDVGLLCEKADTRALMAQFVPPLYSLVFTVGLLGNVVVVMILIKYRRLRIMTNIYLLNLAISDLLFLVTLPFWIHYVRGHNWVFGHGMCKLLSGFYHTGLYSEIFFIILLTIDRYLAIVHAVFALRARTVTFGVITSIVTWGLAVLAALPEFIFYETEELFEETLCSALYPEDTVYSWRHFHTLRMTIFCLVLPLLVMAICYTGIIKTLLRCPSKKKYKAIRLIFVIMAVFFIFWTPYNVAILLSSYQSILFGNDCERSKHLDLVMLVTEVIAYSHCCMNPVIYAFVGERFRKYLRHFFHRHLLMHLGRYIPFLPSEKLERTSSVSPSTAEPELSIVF

[15] = biological target: T7, C-C chemokine receptor type 3 (Homo sapiens, UniProt P51677); assay: as §5
T7 sequence (P51677 whole entry): T6 sequence (whole entry)

[16] = Portal level in rat at 3 mg/kg, po after 1 hr; assay type: ADME, organism-based; set-up: dose 3 mg/kg, route oral; details: portal vein (blood or plasma not stated), read-out: Activity; how it was run: as §3
[17] = biological target: T1, C-C chemokine receptor type 2; assay: Binding affinity to CCR2 in human monocytes; assay type: cell-based
How it was run: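 Competition binding on human monocytes (2 × 10⁵ cells) incubated with ¹²⁵I-hMCP-1 (20–50 pM; 2200 Ci/mmol) and a range of unlabeled competitor concentrations. Buffer: 50 mM HEPES, 5 mM MgCl₂, 1 mM CaCl₂, pH 7.4, for 60 min at room temperature. Stopped by filtration through PEI-presoaked GF/B filters, washed with 25 mM HEPES pH 7.5 / 500 mM NaCl. Reported as IC50.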

[18] = biological target: T8, C-C chemokine receptor type 1 (Homo sapiens, UniProt P32246); assay: (§6) Binding affinity to CCR1
T8 sequence (P32246 whole entry): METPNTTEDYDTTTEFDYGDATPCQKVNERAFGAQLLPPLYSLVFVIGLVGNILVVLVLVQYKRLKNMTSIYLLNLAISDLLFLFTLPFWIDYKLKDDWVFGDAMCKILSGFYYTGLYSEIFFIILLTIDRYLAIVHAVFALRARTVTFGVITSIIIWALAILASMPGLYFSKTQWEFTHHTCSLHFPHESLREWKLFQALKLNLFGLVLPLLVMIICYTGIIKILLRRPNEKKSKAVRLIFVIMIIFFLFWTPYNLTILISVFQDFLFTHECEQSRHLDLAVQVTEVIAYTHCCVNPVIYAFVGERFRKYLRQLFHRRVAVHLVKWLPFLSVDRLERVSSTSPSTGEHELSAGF

[19] = biological target: T9, C-C chemokine receptor type 1 (Homo sapiens) (UniProt P32246); assay: as §6
T9 sequence (whole entry): T8 sequence (P32246 whole entry)

[20] = biological target: C-C chemokine receptor type 5 (Homo sapiens, UniProt P51681)
[21] = biological target: T10, C-C chemokine receptor type 4 (Homo sapiens) (UniProt P51679); assay: (§7) Binding affinity to CCR4
T10 sequence (whole entry): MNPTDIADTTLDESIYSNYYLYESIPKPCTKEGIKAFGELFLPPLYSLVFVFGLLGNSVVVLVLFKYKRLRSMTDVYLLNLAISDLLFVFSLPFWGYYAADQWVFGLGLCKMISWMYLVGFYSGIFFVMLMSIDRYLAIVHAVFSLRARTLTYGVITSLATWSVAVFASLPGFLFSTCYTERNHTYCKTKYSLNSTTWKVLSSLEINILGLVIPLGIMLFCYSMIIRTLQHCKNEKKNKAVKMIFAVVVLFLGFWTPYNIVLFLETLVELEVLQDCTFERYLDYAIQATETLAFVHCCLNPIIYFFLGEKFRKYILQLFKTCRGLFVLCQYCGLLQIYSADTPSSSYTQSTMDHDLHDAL

[22] = biological target: T11, C-C chemokine receptor type 4 (Homo sapiens, UniProt P51679); assay: as §7
T11 sequence (P51679 whole entry): T10 sequence (whole entry)

[23] = biological target: T1, C-C chemokine receptor type 2; assay: Antagonist activity against CCR2 assessed as inhibition of MCP1-induced calcium flux in human monocytes; assay type: functional, cell-based

T1 sequence (P41597 whole entry): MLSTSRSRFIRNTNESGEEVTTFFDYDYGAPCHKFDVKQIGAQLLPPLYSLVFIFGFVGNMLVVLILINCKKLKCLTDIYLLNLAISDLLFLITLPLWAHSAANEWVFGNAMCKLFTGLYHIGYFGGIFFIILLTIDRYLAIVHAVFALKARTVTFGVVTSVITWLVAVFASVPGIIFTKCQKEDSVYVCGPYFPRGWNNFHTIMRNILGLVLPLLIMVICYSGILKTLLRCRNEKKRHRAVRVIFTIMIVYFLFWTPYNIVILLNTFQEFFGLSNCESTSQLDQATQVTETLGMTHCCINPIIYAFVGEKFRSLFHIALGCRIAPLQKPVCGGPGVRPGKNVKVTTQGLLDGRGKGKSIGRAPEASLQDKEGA
Chain of Substance-P receptor (P25103 whole entry): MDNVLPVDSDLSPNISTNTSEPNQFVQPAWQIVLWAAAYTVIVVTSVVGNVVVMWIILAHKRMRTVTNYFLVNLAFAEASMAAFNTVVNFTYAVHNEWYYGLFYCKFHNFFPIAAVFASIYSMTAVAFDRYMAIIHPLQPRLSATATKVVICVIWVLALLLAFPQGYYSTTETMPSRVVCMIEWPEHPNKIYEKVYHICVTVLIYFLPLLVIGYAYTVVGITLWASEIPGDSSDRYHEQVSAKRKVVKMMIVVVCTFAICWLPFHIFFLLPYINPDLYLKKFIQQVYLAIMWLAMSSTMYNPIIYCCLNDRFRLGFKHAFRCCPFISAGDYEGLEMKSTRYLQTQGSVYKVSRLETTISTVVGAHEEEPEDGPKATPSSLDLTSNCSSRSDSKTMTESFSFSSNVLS
Chain of C-C chemokine receptor type 8 (P51685 whole entry): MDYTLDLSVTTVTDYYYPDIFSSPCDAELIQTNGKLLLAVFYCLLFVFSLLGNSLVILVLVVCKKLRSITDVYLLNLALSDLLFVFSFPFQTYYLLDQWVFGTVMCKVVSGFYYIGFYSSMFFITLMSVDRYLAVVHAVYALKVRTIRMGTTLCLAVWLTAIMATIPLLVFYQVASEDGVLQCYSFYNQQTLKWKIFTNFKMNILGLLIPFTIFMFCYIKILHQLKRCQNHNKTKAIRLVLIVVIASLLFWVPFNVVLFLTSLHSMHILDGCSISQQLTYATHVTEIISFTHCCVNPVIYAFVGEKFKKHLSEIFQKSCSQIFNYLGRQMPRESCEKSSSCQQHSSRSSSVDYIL
Chain of C-C chemokine receptor type 5 (P51681 whole entry): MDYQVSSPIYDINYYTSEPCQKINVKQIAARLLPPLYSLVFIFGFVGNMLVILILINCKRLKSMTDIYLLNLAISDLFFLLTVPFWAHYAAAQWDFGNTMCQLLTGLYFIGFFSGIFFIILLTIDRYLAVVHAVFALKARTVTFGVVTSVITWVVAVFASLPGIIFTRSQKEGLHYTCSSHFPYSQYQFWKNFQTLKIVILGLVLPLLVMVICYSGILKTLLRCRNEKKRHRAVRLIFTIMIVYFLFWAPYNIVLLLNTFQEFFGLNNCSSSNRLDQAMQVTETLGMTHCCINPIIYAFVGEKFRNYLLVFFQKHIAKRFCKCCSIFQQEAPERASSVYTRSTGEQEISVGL

IC50 [2]: 770 nM | IC50 [3]: 650 nM
SMILES: CN(C)CCN[C@H](C(=O)NCc1cc(C(F)(F)F)cc(C(F)(F)F)c1)c1ccc(F)cc1

IC50 [5]: > 1000 nM | Activity [6]: 10% | Activity [7]: 15% | IC50 [7]: > 1000 nM | Activity [8]: < 20 ng/mL | half-life [9]: 1.8 h | Activity [10]: 20% | IC50 [11]: > 1000 nM | IC50 [2]: 39 nM | bioavailability [12]: 4.5% | clearance [13]: 80 mL/min/kg | Activity [3]: 31% | IC50 [3]: > 100 nM | Activity [14]: 2% | IC50 [15]: > 1000 nM | concentration at 1 h [16]: > 300 ng/mL | IC50 [17]: 30 nM | IC50 [18]: > 1000 nM | Activity [19]: -19% | IC50 [4]: 9.6 nM | IC50 [20]: > 1000 nM | Activity [21]: 6% | IC50 [22]: > 2000 nM | IC50 [23]: 50 nM
SMILES: O=C(NCc1cc(C(F)(F)F)cc(C(F)(F)F)c1)[C@@H](NCCN1CCCCC1)c1ccsc1

IC50 [2]: 1480 nM
SMILES: CN(C)CCNC(C(=O)NCc1cc(C(F)(F)F)cc(C(F)(F)F)c1)c1ccccc1 (stereo not drawn)

IC50 [2]: 756 nM
SMILES: CC1CCN(CCN[C@H](C(=O)NCc2cc(C(F)(F)F)cc(C(F)(F)F)c2)c2ccccc2)CC1

IC50 [2]: 424 nM
SMILES: CN(C)CCN[C@H](C(=O)NCc1cc(C(F)(F)F)cc(C(F)(F)F)c1)c1ccsc1

IC50 [2]: 219 nM
SMILES: O=C(NCc1cc(C(F)(F)F)cc(C(F)(F)F)c1)[C@@H](NCCN1CCCCC1)c1ccccc1

Further lines, the molecule ahead of its results:

SMILES: CN(CCN1CCCCC1)c1ccc(-c2nc3cc(Cl)c(Cl)cc3[nH]2)cc1
inhibition at 10 µM [1]: 100%

SMILES: O=C(/C=C/c1ccc(Cl)c(Cl)c1)NCCCCCN1CCC(c2c[nH]c3ccc(O)cc23)CC1
Kb [4]: 25 nM

SMILES: O=C(O)c1cc2cc(O)ccc2n1Cc1ccc(Cl)c(Cl)c1
Ki [2]: 29 nM | IC50 [4]: 60 nM

SMILES: Cc1ccc2c(c1)C1(CCN(CCc3coc(-c4ccc(F)cc4)n3)CC1)OC(=O)N2
IC50 [2]: 32 nM | IC50 [4]: 1000 nM

SMILES: O=C(NCc1cc(C(F)(F)F)cc(C(F)(F)F)c1)C(NCCN1CCOCC1)c1ccccc1 (stereo not drawn)
IC50 [2]: 575 nM

SMILES: O=C(NC(=O)c1ccc2nccnc2c1)Nc1cccc(-c2ccccc2)c1
IC50 [4]: 60 nM
